The values that follow come from article PMC11796557 (RSC Advances, 2025).

What all share (format): cell-based
One assay concerns HCT116 (colon carcinoma). In words: MTT anticancer activity. The following applies: Homo sapiens, HCT-116, 48 h, read-out: IC50 HCT116. The gist of the method: (§1)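 Cells kept in DMEM with 10% FBS, 1% penicillin–streptomycin and 1% L-glutamine at 37 °C, 5% CO₂. They were seeded at 10 000 per well and attached for 24 h, then exposed to varying concentrations (from a 10 mM DMSO stock) for 48 h. MTT (5 mg mL⁻¹) was added for 4 h, formazan dissolved in DMSO, and A570 read. IC50 was calculated. DMSO served as vehicle control and cisplatin or doxorubicin as positive control. Values are mean ± SD of three independent experiments (n = 9).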

The subject of another assay is MCF-7 (breast carcinoma). In words: MTT anticancer activity. The following applies: Homo sapiens, MCF7, 48 h, read-out: IC50 MCF-7. The gist of the method: as §1
For the next assay, the system named is A549 (lung carcinoma). Put plainly: MTT anticancer activity. Particulars: Homo sapiens, A549, 48 h, read-out: IC50 A549. The gist of the method: as §1
Another assay deals with normal fibroblasts. In words: MTT cytotoxicity assay, normal fibroblasts. Particulars: Fibroblast, 48 h, read-out: IC50 Fibroblasts. The gist of the method: as §1
On the technique in general: Tetrazolium assays rely on reduction of a dye to a coloured formazan, in cell work by metabolically active cells.

The next assay deals with PC3 (prostate carcinoma). Put plainly: MTT anticancer activity. The following applies: Homo sapiens, 48 h, read-out: IC50 PC3. The gist of the method:
as §1

Broadly, the IC50 is the concentration needed to halve the response being measured. With `CC1(C)CC(=O)c2c(O)cc(=O)n(Cc3ccccc3)c2C1` [Compound 3g, 1-Benzyl-4-hydroxy-7,7-dimethyl-7,8-dihydroquinoline-2,5(1H,6H)-dione], the IC50 is 18.4 µM with HCT116 (colon carcinoma); 26.9 µM in the assay on MCF-7 (breast carcinoma); 32.4 µM with A549 (lung carcinoma); more than 500 µM in the assay with normal fibroblasts; 29.1 µM in the assay with PC3 (prostate carcinoma).

With `O=C1CCCc2c1c(O)cc(=O)n2-c1ccccc1` [Compound 3a, 4-Hydroxy-1-phenyl-7,8-dihydroquinoline-2,5(1H,6H)-dione], the IC50 in the assay on HCT116 (colon carcinoma) was 148 µM; in the assay with MCF-7 (breast carcinoma) it was 189 µM; in the assay with A549 (lung carcinoma), 189 µM; in the assay with normal fibroblasts, more than 500 µM; in the assay with PC3 (prostate carcinoma) it was 151 µM.

As to `O=C1CCCc2c1c(O)cc(=O)n2-c1ccc(Cl)cc1` [Compound 3c, 1-(4-Chlorophenyl)-4-hydroxy-7,8-dihydroquinoline-2,5(1H,6H)-dione], the half-inhibitory concentration (IC50) was 139 µM with HCT116 (colon carcinoma); 261 µM in the assay with MCF-7 (breast carcinoma); 257 µM with A549 (lung carcinoma); more than 500 µM in the assay on normal fibroblasts; 251 µM in the assay with PC3 (prostate carcinoma).

`O=C1CCCc2c1c(O)cc(=O)n2-c1ccc(F)cc1` [Compound 3d, 1-(4-Fluorophenyl)-4-hydroxy-7,8-dihydroquinoline-2,5(1H,6H)-dione]: the IC50 with HCT116 (colon carcinoma) was 46.5 µM; in the assay on MCF-7 (breast carcinoma), 34.2 µM; in the assay on A549 (lung carcinoma) it was 98.5 µM; with normal fibroblasts, more than 500 µM; with PC3 (prostate carcinoma), 65.9 µM.

With `CC1(C)CC(=O)c2c(O)cc(=O)n(-c3ccccc3)c2C1` [Compound 3f, 4-Hydroxy-7,7-dimethyl-1-phenyl-7,8-dihydroquinoline-2,5(1H,6H)-dione], the IC50 was 118 µM in the assay with HCT116 (colon carcinoma); 70.6 µM in the assay with MCF-7 (breast carcinoma); 127 µM in the assay on A549 (lung carcinoma); more than 500 µM in the assay on normal fibroblasts; 95.5 µM in the assay with PC3 (prostate carcinoma).

Turning to `COc1ccccc1-n1c2c(c(O)cc1=O)C(=O)CC(C)(C)C2` [Compound 3j, 4-Hydroxy-1-(2-methoxyphenyl)-7,7-dimethyl-7,8-dihydroquinoline-2,5(1H,6H)-dione], the IC50 in the assay with HCT116 (colon carcinoma) was 38.2 µM; in the assay with MCF-7 (breast carcinoma), 81.4 µM; in the assay with A549 (lung carcinoma), 78.8 µM; with normal fibroblasts, more than 500 µM; in the assay with PC3 (prostate carcinoma) it was 43.6 µM.

Regarding `COc1ccc(-n2c3c(c(O)cc2=O)C(=O)CC(C)(C)C3)cc1` [Compound 3i, 4-Hydroxy-1-(4-methoxyphenyl)-7,7-dimethyl-7,8-dihydroquinoline-2,5(1H,6H)-dione], the IC50 was 33.4 µM in the assay on HCT116 (colon carcinoma); 50.1 µM in the assay on MCF-7 (breast carcinoma); 73 µM in the assay with A549 (lung carcinoma); more than 500 µM in the assay on normal fibroblasts; 34.1 µM in the assay on PC3 (prostate carcinoma).

For `COc1cccc2c1C(=O)c1c(O)c3c(c(O)c1C2=O)C[C@@](O)(C(=O)CO)C[C@@H]3O[C@H]1C[C@H](N)[C@H](O)[C@H](C)O1` [Doxorubicin, reference compound], the IC50 with HCT116 (colon carcinoma) amounted to 5.8 µM; with MCF-7 (breast carcinoma) it was 2.3 µM.

As to `Cc1ccc(-n2c3c(c(O)cc2=O)C(=O)CCC3)cc1` [Compound 3b, 4-Hydroxy-1-(p-tolyl)-7,8-dihydroquinoline-2,5(1H,6H)-dione], the 50% inhibitory concentration (IC50) was 162 µM in the assay on HCT116 (colon carcinoma); 213 µM with MCF-7 (breast carcinoma); 159 µM in the assay with A549 (lung carcinoma); more than 500 µM in the assay on normal fibroblasts; 239 µM in the assay with PC3 (prostate carcinoma).

On to `COc1ccccc1-n1c2c(c(O)cc1=O)C(=O)CCC2` [Compound 3e, 4-Hydroxy-1-(2-methoxyphenyl)-7,8-dihydroquinoline-2,5(1H,6H)-dione], for which the IC50 in the assay on HCT116 (colon carcinoma) was 29.5 µM; in the assay with MCF-7 (breast carcinoma) it was 62.6 µM; in the assay on A549 (lung carcinoma), 67 µM; with normal fibroblasts it was more than 500 µM; with PC3 (prostate carcinoma) it was 45 µM.

As for `CC1(C)CC(=O)c2c(O)cc(=O)n(-c3ccc(F)cc3)c2C1` [Compound 3h, 1-(4-Fluorophenyl)-4-hydroxy-7,7-dimethyl-7,8-dihydroquinoline-2,5(1H,6H)-dione], the IC50 was 28.9 µM in the assay with HCT116 (colon carcinoma); 32.4 µM in the assay with MCF-7 (breast carcinoma); 87.9 µM with A549 (lung carcinoma); more than 500 µM in the assay on normal fibroblasts; 29.3 µM in the assay on PC3 (prostate carcinoma).
